# Screening results from PubChem BioAssay.
# Shown are actives, neighbours in structure and some others; about 1.8% of the full set was active somewhere.
# Gli-Sufu block – antagonists of Gli-Sufu signaling. Sufu-KO-LIGHT fibroblasts, Gli luciferase reporter luminescence. inhibition, % at 5 µM. actives 0.74% (n = 340,000). AID 588413;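 active means inhibition above about 55%, limit read from the data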;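 further: 0% = DMSO-treated cells and 100% = wells with medium but no cells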
# 697 NFkB inh – inhibitors of the PMA/ionomycin-induced NF-kB reporter in 697 B cells | 697 B-cell NF-kB luciferase reporter, 16 h | inhibition, % at 4 µM | actives 0.33% (n = 330,000); in the data active means inhibition above about 35%
# Jurkat NFkB inh – inhibitors of the PMA/ionomycin-induced NF-kB reporter in Jurkat cells. PMA/ionomycin-induced NF-kB luciferase reporter, luminescence. inhibition, % at 4 µM. actives 0.53% (n = 330,000). AID 435003; in the data active means inhibition above about 50%
# NR2E3 ag-1 – human photoreceptor-specific nuclear receptor agonism; Q9Y5X4; CHO-S Gal4-NCOR/VP16-NR2E3 two-hybrid, luciferase; inhibition of corepressor binding, % at 3.98 µM; actives 0.35% (n = 360,000); AID 602229;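 active means inhibition above the mean of all tested compounds plus 3 SD, cut at about 70% in these data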;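 further: 0% = DMSO with NR2E3 transfected cells and 100% = cells lacking NR2E3 construct; higher means lower luciferase signal from less NR2E3 corepressor binding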
# Target sequence (Q9Y5X4 whole entry, looked up, the tested form may be a part): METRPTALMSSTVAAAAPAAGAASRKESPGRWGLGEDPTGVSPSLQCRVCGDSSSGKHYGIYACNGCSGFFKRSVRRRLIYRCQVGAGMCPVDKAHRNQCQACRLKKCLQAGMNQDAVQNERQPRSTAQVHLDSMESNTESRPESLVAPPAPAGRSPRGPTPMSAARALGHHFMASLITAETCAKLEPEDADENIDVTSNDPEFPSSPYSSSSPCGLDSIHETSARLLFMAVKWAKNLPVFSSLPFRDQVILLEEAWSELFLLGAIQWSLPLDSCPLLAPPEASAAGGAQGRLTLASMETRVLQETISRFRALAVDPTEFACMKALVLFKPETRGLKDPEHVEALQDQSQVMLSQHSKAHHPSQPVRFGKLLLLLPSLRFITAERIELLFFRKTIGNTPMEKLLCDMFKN
# GalR3 antagonist – antagonists of human GalR3 | O60755 | HEK293 GalR3-CNG cAMP membrane potential fluorescence; galR3 body fused to GalR1 C-terminus | inhibition, % at 3 µM | actives 0.44% (n = 360,000);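 active means inhibition above the screen-wide average plus 3 SD, cut at about 13% in these data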;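 further: forskolin and galanin both at EC90 stimulate the cells; cAMP rise reported by CNG channel membrane potential dye signal; 0% = forskolin plus galanin with DMSO and 100% = forskolin alone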
# NR2E3 ag-2 – NR2E3 (human) agonism. Q9Y5X4. GST-NR2E3/biotin-RetCOR TR-FRET, 1536-well. AID 2300. inhibition of corepressor binding, % at 4.78 µM. actives 0.12% (n = 320,000);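 active means percent inhibition above the cutoff of mean plus 3 SD of all tested compounds, set per screening campaign, cut at about 20% in these data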;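 further: 0% = DMSO wells and 100% = biotin wells as full block of FRET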
#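 system = GST-tagged NR2E3 plus biotinylated RetCOR corepressor | input = 1.35 nM GST-NR2E3 | also added = 7 nM biotin-RetCOR | schedule = 5 h incubation at 4 °C | measured by = TR-FRET with europium anti-GST and streptavidin-D2, 340 nm excitation | read-out = percent loss of FRET ratio relative to control wells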
# Jurkat NFkB conf – lowers PMA/ionomycin-induced NF-kB signal in Jurkat cells; shares compounds with Jurkat NFkB inh; Jurkat NF-kB luciferase, 16 h; inhibition, % at 4 µM; actives 27% (n = 2,700);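 active means inhibition reaching about 45% at 4 µM in either replicate, limit read from the data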;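 further: plate controls were PMA/ionomycin stimulated DMSO wells for no effect and unstimulated DMSO wells for full effect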
# 697 NFkB conf – inhibitors of the PMA/ionomycin-induced NF-kB reporter in 697 B cells, retest. shares compounds with 697 NFkB inh. 697 B-cell NF-kB luciferase, 16 h. inhibition, % at 4 µM. actives 35% (n = 2,000). AID 449746; in the data active means inhibition mostly above about 28%, no sharp cut-off; inactive means mostly below about 22%
# Gli antag conf – confirmation of Gli-SUFU pathway antagonists; shares compounds with Gli-Sufu block; Sufu-KO-LIGHT cells, Gli luciferase reporter, luminescence; inhibition, % at 5 µM; actives 40% (n = 2,500); AID 602428;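 active means mean inhibition at 5 µM reaching about 45%, limit read from the data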;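 further: plate controls were DMSO-treated cells for no effect and wells lacking cells for full effect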
# Gli cytotox – counter-screen for Gli-SUFU antagonists: cytotoxicity; shares compounds with Gli-Sufu block; Sufu-KO-LIGHT cells cytotoxicity, ATP luminescence; cytotoxicity, % at 5 µM; actives 32% (n = 2,500);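 active means mean cytotoxicity at 5 µM above about 25%, limit read from the data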;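 further: cells exposed to compound overnight for roughly 16 to 18 hours; plate controls were DMSO wells with cells for no effect and medium without cells for full effect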
# Wnt3a counter – counter-screen for Gli-SUFU antagonists: Wnt3a reporter inhibition; shares compounds with Gli-Sufu block; actives 20% (n = 2,500); Wnt-LIGHT cells, Wnt3a-driven luciferase reporter, luminescence; inhibition, % at 6.25 µM; AID 651995;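 active means mean inhibition above about 25%, limit read from the data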
# NR2E3 ag conf – confirmation of human NR2E3 agonists; shares compounds with NR2E3 ag-1; CHO-S mammalian two-hybrid NR2E3-NCOR, luciferase luminescence; inhibition, % at 3.98 µM; actives 51% (n = 2,300);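 active means average inhibition above a cutoff equal to the mean inhibition of all tested compounds plus one SD, cut at about 70% in these data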;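 further: 0% = DMSO in NR2E3 cells and 100% = DMSO in cells lacking NR2E3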
# VP16 counter – reduces GAL4-VP16 reporter signal in NR2E3 counterscreen | shares compounds with NR2E3 ag-1 | CHO-S GAL4-VP16 luciferase reporter, luminescence | inhibition, % at 3.98 µM | actives 29% (n = 2,300) | AID 624379;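 active means mean inhibition above a cutoff equal to the average over all tested compounds plus one standard deviation, cut at about 70% in these data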;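 further: luciferase from a UAS reporter driven by GAL4-VP16 transactivation; 0% = DMSO with VP16-transfected cells and 100% = DMSO with cells lacking VP16; higher means less reporter light so more repression of VP16 activity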
# GalR3 antag conf – confirmation of human galanin receptor 3 antagonists; shares compounds with GalR3 antagonist; HEK293 GalR3 CNG cAMP biosensor, membrane potential fluorescence; galR3 fused to GalR1 carboxy tail; challenged with forskolin and galanin at EC90; inhibition, % at 3 µM; actives 59% (n = 1,600); AID 652245;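 active means inhibition above the primary screen's cutoff, the mean inhibition of all screened compounds plus 3 SD, cut at about 13% in these data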;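 further: 0% = forskolin plus galanin and 100% = forskolin alone with DMSO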
# CNG parental – counter-screen for GalR3 antagonists: nonspecific agonists in parental HEK-CNG cells; shares compounds with GalR3 antagonist; HEK293-CNG parental cells, cAMP membrane potential fluorescence; normalised: DMSO wells 0%, forskolin wells 100%; actives 10% (n = 1,600); activation, % at 3 µM; in the data active means activation above about 1.3%
# * = called active by the depositor; / = not tested or not shown.
SMILES,Gli-Sufu block,697 NFkB inh,Jurkat NFkB inh,NR2E3 ag-1,GalR3 antagonist,NR2E3 ag-2,Jurkat NFkB conf,NR2E3 ag conf,VP16 counter,GalR3 antag conf,CNG parental,others
COc1ccc(NS(=O)(=O)c2cccc(NC(=O)c3ccc(Cl)nc3)c2)cc1,69*,64*,72*,83*,82*,5,67*,84*,78*,96*,0,697 NFkB conf=54*;Gli antag conf=68*;Gli cytotox=41*;Wnt3a counter=16
Cc1ccc(Nc2nc(N)c3ccccc3n2)cc1Cl,-58,-321,-167,-129,-13,3,-120,/,/,/,/,697 NFkB conf=-372
Cc1cc(C)nc(/N=C(\N)Nc2ccc(OCCC(C)C)cc2)n1,26,-26,61*,53,45*,3,25,70,58,30*,6.2*,
CSc1ccc(CN2CCN(C(=O)c3ccc([N+](=O)[O-])cc3)CC2)cc1,-9,-27,53*,-24,102*,0,32,/,/,106*,0,
Cn1nc(CC(=O)Nc2ccc3c(c2)OCCO3)c2ccccc2c1=O,66*,43*,52*,98*,100*,1,66*,92*,73*,106*,0,697 NFkB conf=41*;Gli antag conf=68*;Gli cytotox=31*;Wnt3a counter=41*
CCn1ncc(C2=NOC(C(=O)NCc3ccccc3)C2)c1C (configuration not stated),42,18,74*,-14,16*,0,46,/,/,25*,1,
CCOc1ccccc1NC(=O)CCN1CCN(S(=O)(=O)c2ccc(Br)cc2)CC1,53,-7,-6,14,-3,2,/,/,/,/,/,Gli antag conf=17;Gli cytotox=19;Wnt3a counter=-74
COc1ccc(NC(=O)Nc2cccc3c2O[C@H](CN(C)S(=O)(=O)c2cn(C)cn2)[C@@H](C)CN([C@H](C)CO)C3=O)cc1,-1,17,-9,-18,-4,/,/,/,/,/,/,
CCCCc1ccc(NC(=O)c2ccc(N(C)S(C)(=O)=O)cc2)cc1,5,-30,50*,16,36*,2,54*,/,/,115*,-1,
CCN1/C(=C/c2ccc3cccc(C)c3[n+]2CC)Sc2ccccc21,88*,102*,92*,86*,49*,-6,77*,97*,85*,45*,10*,697 NFkB conf=87*
Cc1nn(-c2cccc(Cl)c2)c(Cl)c1/C=N/NC(=O)c1cccs1,-39,-314,-36,-39,1,2,/,/,/,/,/,697 NFkB conf=-24
COCc1[nH]nc2c1C(c1ccc(Br)cc1)N(Cc1ccccc1)C2=O (configuration not stated),/,/,/,/,-8,/,/,/,/,/,/,
